# Measurements collected from several papers.
# Lines come from different studies, so protocols differ.
# ABCG2: Broad substrate specificity ATP-binding cassette transporter ABCG2 (ABCG2, Homo sapiens, UniProt Q9UNQ0)
Compound,target or system,test,system,setting,measurement,value
CC(C)[C@@H]1Cn2ncc(-c3ccc(C(=O)N4CCCc5ccccc54)cc3)c2CN1C(=O)Cc1ccccc1,ABCG2,,"dog, MDCK-MDR1",,Papp B→A,5.2 ×10⁻⁶ cm/s
C/C(O)=C(\C#N)C(=O)Nc1ccc(C(F)(F)F)cc1,ABCG2,,Caco-2,"1 µM, 2 h, pH 7.4",Papp B→A,33.4 ×10⁻⁶ cm/s
C[C@H](C(=O)N1Cc2c(-c3ccc(C(=O)N4CCCc5ccccc54)cc3)cnn2C[C@@H]1C)c1ccccc1,ABCG2,,"dog, MDCK-MDR1",,Papp B→A,13.4 ×10⁻⁶ cm/s
Cc1noc(C)c1Cn1cc(N2C(=O)CN(Cc3cccc(O)c3)C2=O)cn1,,,"male Sprague-Dawley rat, plasma","oral, 100 mg/kg, 12 h",concentration,11.4 ng/mL
COc1ccc2c(=O)n(C)c(-c3ccccc3)nc2c1,,,"male Sprague-Dawley rat, spleen","oral, 30 mg/kg, 15 min",concentration,7.53 ng/mL
Nc1ccc(S(=O)(=O)NC(=O)/C=C\c2ccccc2Cl)cc1,K562,cell growth or viability,,,IC50,> 200 µM
CCOC(=O)[C@@]12C[C@@H]1[C@@H](n1ccc3c(NC)nc(C#Cc4ccc(Cl)s4)nc31)[C@H](O)[C@@H]2O,,,"male Sprague-Dawley rat, plasma","oral, 3 mg/kg, 8 h",concentration,3.68 ng/mL
COc1ccc2c(c1)CCc1c(C(=O)NCCc3nc4cc(C)ccc4[nH]3)n[nH]c1-2,K562,cell growth or viability,,,IC50,< 1.32 µM
Cc1n[nH]c(CC(=O)N2Cc3c(-c4ccc(C(=O)N5CCCc6ccccc65)cc4)cnn3C[C@H]2C)n1,ABCG2,,"dog, MDCK-MDR1",,Papp B→A,14.1 ×10⁻⁶ cm/s
O=C(O)CSc1nnc(Br)n1-c1ccc(C2CC2)c2ccccc12,ABCG2,"transporter uptake, inhibitor",Caco-2,"30 µM, 2 h",inhibition,27%
C=CC1(C)CC(OC(=O)CSCCCCCN(C)C)C2(C)C(C)CCC3(CCC(=O)C32)C(C)C1O (stereo not drawn),K562,cell growth or viability,,,IC50,9.67 µM
COc1cccc(-c2n[nH]c(SCc3ccccn3)n2)c1OC,,,"female Sprague-Dawley rat, plasma","oral, 100 mg/kg, 1 h, single dose",concentration,62200 ng/mL
Cc1cc2cc(O)cc(O)c2c(=O)o1,K562,cell growth or viability,,,IC50,19 µM
CCc1cc(-c2noc(-c3cc(OC)nc(C4CCCC4)c3)n2)cc(C)c1OC[C@@H](O)CO,,,"Wistar rat, plasma","oral, 1 mg/kg, 6 h, single dose",concentration,41.1 ng/mL
"CO[C@H](C(=O)N1Cc2c(-c3ccc(C(=O)N4CCCc5ccccc54)cc3)cnn2C[C@H]1C(C)C)c1cnn(C)c1 (single isomer, unassigned)",ABCG2,,"dog, MDCK-MDR1",,Papp B→A,26.1 ×10⁻⁶ cm/s
O=C(O)c1cc(Br)c(O)c(Br)c1,K562,cell growth or viability,,,IC50,> 432 µM
"CO[C@H](C(=O)N1Cc2c(-c3ccc(C(=O)N4CCCc5ccccc54)cn3)cnn2C[C@H]1C(C)C)c1cnn(C)c1 (single isomer, unassigned)",ABCG2,,"dog, MDCK-MDR1",,Papp B→A,30.6 ×10⁻⁶ cm/s
COC(=O)/C(C#N)=C1\Nc2ccccc2O1,K562,cell growth or viability,,,IC50,20.7 µM
